This is an account of results in article PMC2914798 (Biochimica et biophysica acta, 2010).

[ ]: non-standard residue; d: D form. The star is where a group is joined. Dnp = O=[N+]([O-])c1ccc(*)c([N+](=O)[O-])c1; Mca = COc1ccc2c(CC(=O)*)cc(=O)oc2c1

Assay type in all cases: biochemical
One assay deals with T1, Cath E (Homo sapiens, UniProt P14091).
T1 sequence (P14091 54-396): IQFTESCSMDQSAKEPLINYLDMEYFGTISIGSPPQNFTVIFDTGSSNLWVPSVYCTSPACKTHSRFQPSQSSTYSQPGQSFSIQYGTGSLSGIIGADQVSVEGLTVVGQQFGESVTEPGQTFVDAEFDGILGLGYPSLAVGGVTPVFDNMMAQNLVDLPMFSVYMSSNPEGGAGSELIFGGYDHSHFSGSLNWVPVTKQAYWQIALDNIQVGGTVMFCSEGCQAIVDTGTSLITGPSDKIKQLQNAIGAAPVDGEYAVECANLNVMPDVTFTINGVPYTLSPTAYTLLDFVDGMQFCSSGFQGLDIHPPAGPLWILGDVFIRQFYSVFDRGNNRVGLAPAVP
Put plainly: Michaelis-Menten kinetics of substrate e hydrolysis by Cath E. The note with it: 6.8 nM Cath E, 50 mM sodium acetate pH 4.0, 10 minutes, 37 °C. Put shortly:
(§1)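 Intramolecularly quenched Mca/Dnp FRET peptide, 5–100 µM, in 50 mM sodium acetate pH 4.0, with Cath E at 2.3, 4.5 or 6.8 nM, or Cath D up to 54 nM. Fluorescence (ex 340/em 405 nm) followed over 10 min. Initial velocity taken from the linear-phase slope. Vmax and Km from linear regression of the Hanes-Woolf plot (S/v vs S); kcat = Vmax/[Cath E]. Triplicate.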

Assay [1] has as its target T2, Cath D (Homo sapiens, UniProt P07339). Put plainly: Enzyme digestion and cleavage site identification, Cath D. The following applies: high dose of Cath D, overnight hydrolysis; data not shown.
The target in assay [2] is T2, Cath D. The experiment in a line: Kinetics of substrate e hydrolysis by Cath D. Put shortly:
as §1

T2 sequence (P07339 65-412): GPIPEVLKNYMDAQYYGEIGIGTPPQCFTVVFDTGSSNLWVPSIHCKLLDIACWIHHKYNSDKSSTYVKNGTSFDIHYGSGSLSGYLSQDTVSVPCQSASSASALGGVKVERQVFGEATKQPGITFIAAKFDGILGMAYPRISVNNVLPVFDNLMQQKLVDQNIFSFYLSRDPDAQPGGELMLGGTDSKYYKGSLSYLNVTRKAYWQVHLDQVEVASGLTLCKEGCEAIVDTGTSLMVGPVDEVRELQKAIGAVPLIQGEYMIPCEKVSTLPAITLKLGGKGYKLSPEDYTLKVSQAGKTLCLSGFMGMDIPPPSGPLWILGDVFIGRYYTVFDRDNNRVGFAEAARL

Turning to “Mca-AGFSLPAK(Dnp)[dR]-NH2 (SMILES COc1ccc2c(CC(=O)N[C@@H](C)C(=O)NCC(=O)N[C@@H](Cc3ccccc3)C(=O)N[C@@H](CO)C(=O)N[C@@H](CC(C)C)C(=O)N3CCC[C@H]3C(=O)N[C@@H](C)C(=O)N[C@@H](CCCCNc3ccc([N+](=O)[O-])cc3[N+](=O)[O-])C(=O)N[C@H](CCCNC(=N)N)C(N)=O)cc(=O)oc2c1) [Substrate e]”, the “Kcat/Km (catalytic efficiency), Cath E” value at Cath E was 16.7 µM^−1.S^−1. At Cath D [1], the “cleavage sites by Cath D” value was “two minor cleavage sites were identified, one is between the P1 and P1’ sites (-Leu^5-Pro^6-) and a secondary site was found between P3 and P4 positions (-Gly^2-Phe^3-)”. Further, the “Kcat/Km (catalytic efficiency), Cath D” value at Cath D [2] (up to 54 nM Cath D, same measurement conditions (50 mM sodium acetate pH 4.0)) is listed as “NM ^§”. The “cleavage by Cath D” value at Cath D [2] (up to 54 nM of Cath D, 50 mM sodium acetate pH 4.0) is on record as “no measurable cleavage”.
